Test results reported in ChEMBL document CHEMBL4387708, “Enhancement of Benzothiazoles as Pteridine Reductase-1 Inhibitors for the Treatment of Trypanosomatidic Infections” (J Med Chem, 2019).
Calls of active or inactive are those of the source. The rule behind the calls is not given here.

Experiments:
Trypanosoma cruzi = experiment: Growth inhibition of trypomastigote form of Trypanosoma cruzi Y infected in human U2OS cells at 50 uM measured after 72 hrs by DRAQ5 DNA dye based confocal microscopic analysis relative to control; format: organism-based; conditions: for inhibition at 50 µM: Trypanosoma cruzi, Y, U2OS, read-out: GI; for growth inhibition (GI): trypanosoma cruzi, 50 µM
Leishmania infantum = experiment: Growth inhibition of luciferase expressing Leishmania infantum axenic amastigotes infected in human THP1 cells at 10 uM measured after 72 hrs by steady-glo luminescence assay relative to control; format: organism-based; conditions: for growth inhibition (GI): leishmania infantum, 72 h, 10 µM
Pteridine reductase 1 = target: T1, Pteridine reductase 1 (Leishmania major, UniProt Q01782); experiment: Inhibition of Leishmania major pteridine reductase 1 using di-hydrobiopterine as substrate in presence of NADPH
T1 sequence (Q01782 whole entry): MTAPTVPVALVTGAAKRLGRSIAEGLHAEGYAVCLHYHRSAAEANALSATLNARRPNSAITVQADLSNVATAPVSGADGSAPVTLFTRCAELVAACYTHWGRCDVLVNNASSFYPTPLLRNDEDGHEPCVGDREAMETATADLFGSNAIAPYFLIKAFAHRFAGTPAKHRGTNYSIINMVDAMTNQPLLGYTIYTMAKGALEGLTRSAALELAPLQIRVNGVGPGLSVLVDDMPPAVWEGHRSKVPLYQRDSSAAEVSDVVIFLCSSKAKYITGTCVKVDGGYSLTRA
Summary of the method: (§1)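 Photometric PTR1 assay with NADPH and dihydrobiopterin substrate. H₄B formation is coupled non-enzymatically to cytochrome c reduction, read as signal increase at 550 nm.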

[1] = Inhibition of N-terminal His-tagged Trypanosoma brucei pteridine reductase 1 using di-hydrobiopterine as substrate measured at 1 min interval for 50 mins in presence of NADPH; summary of the method: as §1
Trypanosoma brucei [2] = experiment: Inhibition of N-terminal His-tagged Trypanosoma brucei pteridine reductase 1 at 50 uM using di-hydrobiopterine as substrate measured at 1 min interval for 50 mins in presence of NADPH relative to control; summary of the method: as §1
[3] = target: T2, Pteridine reductase 1 (Leishmania major) (UniProt Q01782); experiment: Inhibition of Leishmania major pteridine reductase 1 at 50 uM using di-hydrobiopterine as substrate in presence of NADPH relative to control; summary of the method: as §1
T2 sequence (whole entry): T1 sequence (Q01782 whole entry)

Trypanosoma brucei [4] = experiment: Growth inhibition of Trypanosoma brucei bloodstream forms at 10 uM measured after 72 hrs by resazurin-based fluorescence assay relative to control; format: organism-based; conditions: Trypanosoma brucei, read-out: GI
Trypanosoma brucei [5] = experiment: Inhibition of PTR1 in Trypanosoma brucei bloodstream forms assessed as potentiation of methotrexate-induced parasitic cell growth inhibition at 10 uM measured after 72 hrs by resazurin-based fluorescence assay (reference value: 19 +/- 6%)
Summary of the method: (§2)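 Bloodstream-form T. brucei resazurin assay: 72 h at 37 °C, 5% CO₂, then fluorescence at ex 540/em 620 nm. Benzothiazole was tested at 10 μM alone and with 4 μM methotrexate. The index is the combination's activity divided by the sum of the activities of 10 μM benzothiazole and 4 μM methotrexate given separately.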

Trypanosoma brucei [6] = experiment: Inhibition of PTR1 in Trypanosoma brucei bloodstream forms assessed as potentiation of methotrexate-induced parasitic cell growth inhibition by measuring potentiation index at 10 uM measured after 72 hrs by resazurin-based fluorescence assay relative to control (methotrexate); format: functional; summary of the method: as §2
Cytochrome P450 1A2 = target: T3, Cytochrome P450 1A2 (Homo sapiens, UniProt P05177); experiment: Inhibition of human CYP1A2 expressed in baculovirus infected insect cells using beetle D-luciferin as substrate preincubated for 30 mins followed by NADPH addition and measured after 30 mins by CYP450-Glo assay
T3 sequence (P05177 whole entry): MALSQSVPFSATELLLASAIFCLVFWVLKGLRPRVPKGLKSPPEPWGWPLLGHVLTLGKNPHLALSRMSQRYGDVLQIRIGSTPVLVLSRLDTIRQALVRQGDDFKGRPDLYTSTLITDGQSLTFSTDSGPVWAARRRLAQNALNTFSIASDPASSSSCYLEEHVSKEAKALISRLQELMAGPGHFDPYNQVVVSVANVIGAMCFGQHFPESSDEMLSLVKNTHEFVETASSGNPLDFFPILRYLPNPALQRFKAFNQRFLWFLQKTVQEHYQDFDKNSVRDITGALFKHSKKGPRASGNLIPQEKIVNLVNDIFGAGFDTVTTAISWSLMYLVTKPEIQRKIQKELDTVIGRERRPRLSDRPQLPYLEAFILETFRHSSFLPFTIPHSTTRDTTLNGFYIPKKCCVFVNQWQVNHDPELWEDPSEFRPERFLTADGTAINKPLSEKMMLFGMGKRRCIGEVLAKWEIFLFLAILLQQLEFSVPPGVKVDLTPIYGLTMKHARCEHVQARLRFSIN

Cytochrome P450 2C9 = Cytochrome P450 2C9 (Homo sapiens, UniProt P11712); experiment: Inhibition of human CYP2C9 expressed in baculovirus infected insect cells using beetle D-luciferin as substrate preincubated for 30 mins followed by NADPH addition and measured after 30 mins by CYP450-Glo assay
Chain of Cytochrome P450 2C9 (P11712 whole entry): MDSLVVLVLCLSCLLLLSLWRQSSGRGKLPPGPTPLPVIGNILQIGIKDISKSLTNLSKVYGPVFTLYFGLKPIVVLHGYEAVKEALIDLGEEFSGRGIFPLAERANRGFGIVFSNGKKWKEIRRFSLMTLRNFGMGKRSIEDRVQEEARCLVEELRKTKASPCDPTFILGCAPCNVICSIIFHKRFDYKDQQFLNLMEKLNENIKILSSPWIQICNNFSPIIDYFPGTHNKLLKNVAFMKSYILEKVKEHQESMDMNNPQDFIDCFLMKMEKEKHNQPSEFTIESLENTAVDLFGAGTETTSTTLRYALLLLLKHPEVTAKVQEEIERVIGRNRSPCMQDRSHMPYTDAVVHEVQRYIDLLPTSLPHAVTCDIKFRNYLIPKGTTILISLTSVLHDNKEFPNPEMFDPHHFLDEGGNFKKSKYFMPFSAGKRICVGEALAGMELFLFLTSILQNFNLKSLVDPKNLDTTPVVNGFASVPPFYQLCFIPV

Cytochrome P450 2C19 = Cytochrome P450 2C19 (Homo sapiens, UniProt P33261); experiment: Inhibition of human CYP2C19 expressed in baculovirus infected insect cells using beetle D-luciferin as substrate preincubated for 30 mins followed by NADPH addition and measured after 30 mins by CYP450-Glo assay
Chain of Cytochrome P450 2C19 (P33261 whole entry): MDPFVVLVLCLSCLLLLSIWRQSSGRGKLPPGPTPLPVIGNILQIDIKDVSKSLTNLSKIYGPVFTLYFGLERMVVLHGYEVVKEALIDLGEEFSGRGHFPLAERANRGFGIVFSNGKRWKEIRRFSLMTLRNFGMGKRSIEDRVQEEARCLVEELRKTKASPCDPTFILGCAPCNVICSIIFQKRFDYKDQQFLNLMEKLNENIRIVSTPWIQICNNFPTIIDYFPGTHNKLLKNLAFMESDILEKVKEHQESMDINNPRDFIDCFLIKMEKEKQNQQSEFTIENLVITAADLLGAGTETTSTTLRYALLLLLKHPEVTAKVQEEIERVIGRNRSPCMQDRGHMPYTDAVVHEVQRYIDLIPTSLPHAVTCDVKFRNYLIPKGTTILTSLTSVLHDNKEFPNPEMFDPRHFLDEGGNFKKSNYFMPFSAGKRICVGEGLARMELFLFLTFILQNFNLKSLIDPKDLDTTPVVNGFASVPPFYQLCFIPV

Cytochrome P450 2D6 = Cytochrome P450 2D6 (Homo sapiens, UniProt P10635); experiment: Inhibition of human CYP2D6 expressed in baculovirus infected insect cells using beetle D-luciferin as substrate preincubated for 30 mins followed by NADPH addition and measured after 30 mins by CYP450-Glo assay
Chain of Cytochrome P450 2D6 (P10635 whole entry): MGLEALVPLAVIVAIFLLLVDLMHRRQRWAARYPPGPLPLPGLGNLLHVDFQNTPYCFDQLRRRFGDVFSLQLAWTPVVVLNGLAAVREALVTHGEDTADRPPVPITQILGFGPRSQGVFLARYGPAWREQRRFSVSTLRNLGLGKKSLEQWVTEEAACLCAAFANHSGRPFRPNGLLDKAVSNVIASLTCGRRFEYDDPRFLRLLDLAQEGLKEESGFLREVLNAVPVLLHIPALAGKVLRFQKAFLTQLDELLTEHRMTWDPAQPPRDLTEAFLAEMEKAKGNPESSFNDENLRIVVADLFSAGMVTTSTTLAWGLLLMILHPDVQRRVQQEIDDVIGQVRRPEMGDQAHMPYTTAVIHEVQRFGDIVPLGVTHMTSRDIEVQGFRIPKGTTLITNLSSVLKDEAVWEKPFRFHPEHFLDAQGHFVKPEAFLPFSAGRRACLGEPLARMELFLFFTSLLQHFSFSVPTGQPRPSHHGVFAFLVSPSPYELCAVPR

Cytochrome P450 3A4 = Cytochrome P450 3A4 (Homo sapiens, UniProt P08684); experiment: Inhibition of human CYP3A4 expressed in baculovirus infected insect cells using beetle D-luciferin as substrate preincubated for 30 mins followed by NADPH addition and measured after 30 mins by CYP450-Glo assay
Chain of Cytochrome P450 3A4 (P08684 whole entry): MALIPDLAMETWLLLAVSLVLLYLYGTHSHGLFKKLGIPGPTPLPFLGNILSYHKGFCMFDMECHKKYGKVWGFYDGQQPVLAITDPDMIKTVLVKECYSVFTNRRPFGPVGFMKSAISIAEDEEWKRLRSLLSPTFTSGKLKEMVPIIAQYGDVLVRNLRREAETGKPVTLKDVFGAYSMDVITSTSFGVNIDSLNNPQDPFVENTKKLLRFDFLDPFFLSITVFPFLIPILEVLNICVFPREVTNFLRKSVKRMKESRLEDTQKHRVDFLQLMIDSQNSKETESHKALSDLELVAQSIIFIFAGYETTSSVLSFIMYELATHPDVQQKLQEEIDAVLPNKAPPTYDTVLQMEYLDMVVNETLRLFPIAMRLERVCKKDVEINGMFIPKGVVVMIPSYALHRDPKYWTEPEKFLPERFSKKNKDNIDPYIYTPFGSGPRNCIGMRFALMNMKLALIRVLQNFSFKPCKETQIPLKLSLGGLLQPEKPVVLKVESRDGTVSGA

[7] = Cytotoxicity against human A549 cells after 48 hrs by Celltiter-glo assay; format: cell-based
[8] = Cytotoxicity against human THP1 cells after 72 hrs by MTT assay; format: cell-based, THP-1; conditions: read-out: NOAEL
[9] = Cytotoxicity against human U2OS cells assessed as reduction in cell number; format: cell-based
[10] = Mitochondrial toxicity in human 786-O cells measured after 6 hrs by MitoTracker Red chloromethyl-X-rosamine based assay; format: cell-based, 786-0
[11] = Selectivity ratio of IC50 for Leishmania major pteridine reductase 1 to IC50 for N-terminal His-tagged Trypanosoma brucei pteridine reductase 1
[12] = target: Voltage-gated inwardly rectifying potassium channel KCNH2 (Homo sapiens, UniProt Q12809); experiment: Displacement of Tracer Red from human ERG by fluorescence polarization assay
Chain of Voltage-gated inwardly rectifying potassium channel KCNH2 (Q12809 whole entry): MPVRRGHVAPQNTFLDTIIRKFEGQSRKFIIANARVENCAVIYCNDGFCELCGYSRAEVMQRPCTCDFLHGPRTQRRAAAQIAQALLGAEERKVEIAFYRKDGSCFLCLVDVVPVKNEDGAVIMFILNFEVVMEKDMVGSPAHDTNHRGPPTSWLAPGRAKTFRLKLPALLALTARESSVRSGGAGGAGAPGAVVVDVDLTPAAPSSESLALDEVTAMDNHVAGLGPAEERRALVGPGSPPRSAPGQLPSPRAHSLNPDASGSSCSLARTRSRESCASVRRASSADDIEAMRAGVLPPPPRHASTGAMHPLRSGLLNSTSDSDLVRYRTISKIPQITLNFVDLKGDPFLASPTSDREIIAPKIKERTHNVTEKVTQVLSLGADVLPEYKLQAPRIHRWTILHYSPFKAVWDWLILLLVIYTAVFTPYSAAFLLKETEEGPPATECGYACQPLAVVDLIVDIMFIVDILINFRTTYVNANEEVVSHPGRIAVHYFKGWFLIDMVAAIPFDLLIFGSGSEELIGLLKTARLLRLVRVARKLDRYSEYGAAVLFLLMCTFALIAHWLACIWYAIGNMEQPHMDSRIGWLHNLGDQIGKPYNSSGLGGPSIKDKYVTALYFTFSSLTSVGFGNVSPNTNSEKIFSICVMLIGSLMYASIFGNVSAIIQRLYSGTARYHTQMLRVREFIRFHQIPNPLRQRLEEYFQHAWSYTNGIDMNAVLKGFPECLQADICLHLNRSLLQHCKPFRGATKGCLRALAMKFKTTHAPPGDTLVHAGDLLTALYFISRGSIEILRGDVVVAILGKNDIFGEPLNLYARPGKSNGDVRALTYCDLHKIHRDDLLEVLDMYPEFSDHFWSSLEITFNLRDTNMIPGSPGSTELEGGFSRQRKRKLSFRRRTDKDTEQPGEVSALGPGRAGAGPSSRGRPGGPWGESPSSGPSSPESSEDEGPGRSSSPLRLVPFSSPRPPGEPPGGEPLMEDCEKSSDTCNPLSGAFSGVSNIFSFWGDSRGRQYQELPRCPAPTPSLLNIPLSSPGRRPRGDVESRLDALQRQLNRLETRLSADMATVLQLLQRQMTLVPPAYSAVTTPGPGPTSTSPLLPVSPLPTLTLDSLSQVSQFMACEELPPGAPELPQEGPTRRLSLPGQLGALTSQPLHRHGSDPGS

## N#Cc1ccc(CSc2ccc3nc(N)sc3c2)cc1
Trypanosoma cruzi
  inhibition at 50 µM: 27.3%
Leishmania infantum
  growth inhibition (GI): Non-Toxic
Pteridine reductase 1; read-out: IC50
  IC50: 12.4 µM
[1]
  IC50: 0.35 µM
Trypanosoma brucei [2]
  inhibition: > 60%
[3]
  inhibition: > 60%
Trypanosoma brucei [4]
  inhibition at 10 µM: 29 to 35%
Trypanosoma brucei [5]
  growth inhibition (GI): 63%
Trypanosoma brucei [6]
  Ratio: 1.3
Cytochrome P450 1A2
  IC50: > 25 µM
Cytochrome P450 2C9
  IC50: 10 to 25 µM
Cytochrome P450 2C19
  IC50: < 10 µM
Cytochrome P450 2D6
  IC50: < 10 µM
Cytochrome P450 3A4
  IC50: < 10 µM
[7]
  GI50 at 48 h: > 25 µM
[8]
  MNTC at 72 h: > 25 µM
[9]
  GI50: > 25 µM
[10]
  IC50 at 6 h: < 10 µM
[11]
  Ratio IC50: 2 to 100

## Nc1nc2c(C(=O)NCc3ccc(Cl)c(Cl)c3)cc(O)c(O)c2s1
Trypanosoma cruzi
  inhibition at 50 µM: 18.3%
Leishmania infantum
  growth inhibition (GI): Non-Toxic
Pteridine reductase 1; read-out: IC50
  IC50: 36.8 µM
[1]
  IC50: 32.3 µM
Trypanosoma brucei [2]
  inhibition: > 60%
[3]
  inhibition: > 60%
Trypanosoma brucei [4]
  inhibition at 10 µM: 16%
[12]
  IC50: > 25 µM
Cytochrome P450 1A2
  IC50: > 25 µM
Cytochrome P450 2C9
  IC50: > 25 µM
Cytochrome P450 2C19
  IC50: > 25 µM
Cytochrome P450 2D6
  IC50: < 10 µM
Cytochrome P450 3A4
  IC50: < 10 µM
[7]
  GI50 at 48 h: > 25 µM
[8]
  MNTC at 72 h: > 25 µM
[9]
  GI50: > 25 µM
[10]
  IC50 at 6 h: > 25 µM
[11]
  Ratio IC50: 2 to 100

## Nc1nc2ccc(C(=O)NCc3ccc(Cl)c(Cl)c3)cc2s1
Trypanosoma cruzi
  growth inhibition (GI): Non-Toxic
Leishmania infantum; Leishmania infantum, THP-1, 72 h, read-out: GI
  inhibition at 10 µM: 5%
Pteridine reductase 1; read-out: IC50
  IC50: 15.3 µM
[1]
  IC50: 5.4 µM
Trypanosoma brucei [2]
  inhibition: > 60%
[3]
  inhibition: > 60%
Trypanosoma brucei [4]
  inhibition at 10 µM: 5%
[12]
  IC50: > 25 µM
Cytochrome P450 1A2
  IC50: > 25 µM
Cytochrome P450 2C9
  IC50: > 25 µM
Cytochrome P450 2C19
  IC50: < 10 µM
Cytochrome P450 2D6
  IC50: < 10 µM
Cytochrome P450 3A4
  IC50: < 10 µM
[7]
  GI50 at 48 h: > 25 µM
[8]
  MNTC at 72 h: > 25 µM
[9]
  GI50: > 25 µM
[10]
  IC50 at 6 h: < 10 µM
[11]
  Ratio IC50: 2 to 100

## Nc1nc2ccc(OCc3ccccc3)cc2s1
Trypanosoma cruzi
  growth inhibition (GI): Non-Toxic
Leishmania infantum
  growth inhibition (GI): Non-Toxic
Pteridine reductase 1
  IC50: Not Active
[1]
  IC50: 13.4 µM
Trypanosoma brucei [2]
  inhibition: > 60%
[3]
  inhibition: inactive
Trypanosoma brucei [4]
  inhibition at 10 µM: 28%
[12]
  IC50: < 10 µM
Cytochrome P450 1A2
  IC50: < 10 µM
Cytochrome P450 2C9
  IC50: > 25 µM
Cytochrome P450 2C19
  IC50: > 25 µM
Cytochrome P450 2D6
  IC50: < 10 µM
Cytochrome P450 3A4
  IC50: 10 to 25 µM
[7]
  GI50 at 48 h: > 25 µM
[8]
  MNTC at 72 h: > 25 µM
[9]
  GI50: > 25 µM
[10]
  IC50 at 6 h: > 25 µM
[11]
  Ratio IC50: 2 to 100

## N#Cc1ccc(CS(=O)(=O)c2ccc3nc(N)sc3c2)cc1
Trypanosoma cruzi
  growth inhibition (GI): Non-Toxic
Leishmania infantum
  growth inhibition (GI): Non-Toxic
[1]
  IC50: 3 µM
Trypanosoma brucei [2]
  inhibition: > 60%
[3]
  inhibition: 55.5%
Trypanosoma brucei [4]
  inhibition at 10 µM: 9 to 13%
Trypanosoma brucei [5]
  growth inhibition (GI): 48%
Trypanosoma brucei [6]
  Ratio: 1.5
[12]
  IC50: > 25 µM
Cytochrome P450 1A2
  IC50: > 25 µM
Cytochrome P450 2C9
  IC50: > 25 µM
Cytochrome P450 2C19
  IC50: 10 to 25 µM
Cytochrome P450 2D6
  IC50: < 10 µM
Cytochrome P450 3A4
  IC50: < 10 µM
[7]
  GI50 at 48 h: > 25 µM
[8]
  MNTC at 72 h: > 25 µM
[9]
  GI50: > 25 µM
[10]
  IC50 at 6 h: > 25 µM
[11]
  Ratio IC50: 2 to 100
